Published values from different studies.
Lines come from different studies, so protocols differ.
HDAC8: Histone deacetylase 8 (HDAC8, Homo sapiens, UniProt Q9BY41)
ALOX5: Polyunsaturated fatty acid 5-lipoxygenase (ALOX5, Homo sapiens, UniProt P09917)
HTR1D: 5-hydroxytryptamine receptor 1D (HTR1D, Homo sapiens, UniProt P28221)

| SMILES | target | assay | test system | conditions | inhibition [%] |
| --- | --- | --- | --- | --- | --- |
| CC(=O)OC1c2c(ccc3ccc(=O)oc23)OC(C)(C)C1OC(=O)C(C)(O)C(C)O (stereo not drawn) | HDAC8 | enzyme activity, inhibitor |  | 10 µM | 41.2 |
| CCc1c(O)c(=S)ccn1CC | ALOX5 | enzyme activity, inhibitor, fluorescence |  | 1 mM | > 70 |
| COc1ccc(Cc2nnc(NS(=O)(=O)c3cccc4ccccc34)s2)cc1 | Glutathione hydrolase 1 proenzyme (Homo sapiens, UniProt P19440) | enzyme activity in cells, inhibitor | NIH3T3 | 100 µM | 59 |
| CCN(CC)c1ccc(C2Nc3ccc(C(=O)c4ccccc4)cc3NC3=C2C(=O)CC(C)(C)C3)cc1 (stereo not drawn) | HTR1D | ligand displacement, radioligand |  | 10 µM | 25 |
| O=c1occcc1O | ALOX5 | enzyme activity, inhibitor, fluorescence |  | 1 mM | > 70 |
| COC(=O)[C@]1(O)C[C@@H](O)[C@@H](O)[C@H](OC(=O)/C=C/c2ccc(O)c(O)c2)C1 | HDAC8 | enzyme activity, inhibitor |  | 10 µM | 60.5 |
| Oc1cccc(Nc2nc(-c3ccc(F)cc3F)cs2)c1 | Mu-type opioid receptor (OPRM1, Homo sapiens, UniProt P35372) | ligand displacement |  | 10 µM | 14.2 |
| CC1(C)CC[C@]2(C)CC[C@]3(C)C(=CC[C@@H]4[C@@]5(C)CC[C@H](O)C(C)(C)[C@@H]5CC[C@]43C)[C@@H]2C1 | HDAC8 | enzyme activity, inhibitor |  | 10 µM | 34.9 |
| CCCNc1nc2ccccc2n1Cc1ccc(Cl)cc1 | HTR1D | cell-free assay |  | 10 µM | -20.3 |
| COc1cc(NC(C)=O)c(Cl)cc1C(=O)Nc1nccs1 | Substance-K receptor (TACR2, Homo sapiens, UniProt P21452) | cell-free assay |  | 10 µM | 20 |
| CCN1CCN(Cc2ccc(NC(=O)c3ccc(C)c(Oc4ccnc5[nH]ccc45)c3)cc2C(F)(F)F)CC1 | Mitogen-activated protein kinase kinase kinase 4 (MAP3K4, Homo sapiens, UniProt Q9Y6R4) | target engagement in cells, inhibitor, chemoproteomics | A-375 | 50 nM | -20.3 |
| CCn1ccc(=S)c(O)c1C | ALOX5 | enzyme activity, inhibitor, fluorescence |  | 1 mM | > 70 |
| COc1ccc(CCCn2ncc3c2nc(N)n2nc(-c4ccco4)nc32)cc1 | Adenosine receptor A3 (Mus musculus, UniProt Q61618) | ligand displacement, radioligand |  | 10 µM, cell membranes | 6 |
| O=c1cc(-c2ccc(O)c(O)c2)oc2cc(O)cc(O)c12 | HDAC8 | enzyme activity, inhibitor |  | 10 µM | 67.2 |
| CN(C)C1CCN(CC#Cc2nn(C3CCCC3)c3nc(NCc4ccccc4)ncc23)C1 (stereo not drawn) | G protein-coupled receptor kinase 4 (GRK4, Homo sapiens, UniProt P32298) | enzyme activity, inhibitor, FRET |  | 0.1 µM | 7 |
